Experimental data reported in publication PMC3563241 (Nuclear medicine and biology, 2012).
Where “and” joins values, the source holds several entries; their conditions need not be identical. Identical values can stand only once.

Columns and labels:
integrin α4β1 (VLA-4) = integrin α4β1 (VLA-4) (Mus musculus, UniProt P09055+Q00651); experiment: Saturation binding assay in B16F10 melanoma cells; settings: 4 °C, 2 h, 0.1–80 nM
Procedure, shortened: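 Binding medium was HBSS with 0.1% BSA and 1 mM Mn²⁺. Nonspecific binding was measured with 12 μg unlabelled ligand. After 2 h on ice, cells were rinsed, lysed in 0.5% SDS and gamma-counted. Counts were normalised to BCA protein, n=3 per point.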

[1] = Biodistribution studies in B16F10 tumor-bearing mice; type: in vivo, C57BL/6 mice; settings: C57BL/6, mouse, iv, total radioactivity; for tissue uptake at 2 h: 14 μCi (14 ng); for tissue to tissue ratio at 2 h: 14 ng
Procedure, shortened: (§1)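 Subcutaneous B16F10 tumours (1 × 10⁷ cells in PBS:Matrigel 1:1) grown 14–21 d in 7-wk-old C57BL/6 mice. Mice (n = 5/group) were given the ⁶⁴Cu-labelled conjugate i.v., 14 μCi (14 ng; 1000 μCi/μg); the blocking group's dose was premixed with 50 μg unlabelled ligand. Animals were killed at 2 h, and tissues and tumour were weighed and gamma-counted. %ID/g was decay-corrected against an injected-dose standard; mean±SD.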

[2] = tested on: B16F10 tumor-bearing mice; experiment: as above; type: in vivo, C57BL/6 mice; settings: 2 h, co-administered with excess cold LLP2A (50 μg)
Procedure, shortened: as §1

[3] = tested on: B16F10 tumor-bearing mice; experiment: Small animal PET/CT imaging of B16F10 tumor-bearing mice; type: in vivo, C57BL/6 mice; settings: 2 h post-injection
Procedure, shortened: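 Mice bearing B16F10 tumours received the ⁶⁴Cu-labelled conjugate by tail vein, 100 μCi (667 ng); half of the doses were premixed with 100 μg unlabelled ligand. PET/CT was done at 2 and 24 h under 1–2% isoflurane, with 15 or 30 min static scans and MAP reconstruction. CT-guided ROIs gave maximum SUV (nCi/mL × weight/injected dose), and tumour:background ratios were taken from MIP images (n = 2).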

[4] = tested on: B16F10 tumor-bearing mice; settings: 2 h post-injection, 5 μCi (12.5 ng); previously published data; cited from earlier work

Sequence of integrin α4β1 (VLA-4) (Q00651 41-1039): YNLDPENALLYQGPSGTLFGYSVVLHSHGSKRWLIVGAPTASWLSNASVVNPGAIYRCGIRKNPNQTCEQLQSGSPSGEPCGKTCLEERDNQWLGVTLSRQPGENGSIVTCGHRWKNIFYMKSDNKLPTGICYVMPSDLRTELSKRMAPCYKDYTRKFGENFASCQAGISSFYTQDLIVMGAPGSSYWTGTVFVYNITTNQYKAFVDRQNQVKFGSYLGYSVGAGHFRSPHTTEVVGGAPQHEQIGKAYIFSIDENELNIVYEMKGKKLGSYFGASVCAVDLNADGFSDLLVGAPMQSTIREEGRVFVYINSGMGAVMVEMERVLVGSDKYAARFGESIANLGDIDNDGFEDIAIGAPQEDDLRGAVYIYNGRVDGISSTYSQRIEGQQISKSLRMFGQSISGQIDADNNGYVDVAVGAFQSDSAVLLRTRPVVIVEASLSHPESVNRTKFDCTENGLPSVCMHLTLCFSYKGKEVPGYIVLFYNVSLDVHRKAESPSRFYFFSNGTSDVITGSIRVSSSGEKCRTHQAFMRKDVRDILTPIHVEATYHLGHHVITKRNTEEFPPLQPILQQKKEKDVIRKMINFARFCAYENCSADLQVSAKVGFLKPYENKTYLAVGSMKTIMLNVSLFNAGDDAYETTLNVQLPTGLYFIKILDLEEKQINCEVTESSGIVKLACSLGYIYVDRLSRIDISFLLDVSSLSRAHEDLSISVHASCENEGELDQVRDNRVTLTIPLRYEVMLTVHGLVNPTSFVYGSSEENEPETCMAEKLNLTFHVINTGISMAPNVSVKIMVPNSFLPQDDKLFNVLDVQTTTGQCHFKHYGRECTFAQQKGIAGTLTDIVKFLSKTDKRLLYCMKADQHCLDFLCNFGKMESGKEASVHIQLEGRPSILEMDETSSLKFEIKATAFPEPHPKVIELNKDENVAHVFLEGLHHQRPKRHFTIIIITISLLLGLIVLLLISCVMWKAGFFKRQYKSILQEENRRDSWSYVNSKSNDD
Sequence of integrin α4β1 (VLA-4) (P09055 21-798): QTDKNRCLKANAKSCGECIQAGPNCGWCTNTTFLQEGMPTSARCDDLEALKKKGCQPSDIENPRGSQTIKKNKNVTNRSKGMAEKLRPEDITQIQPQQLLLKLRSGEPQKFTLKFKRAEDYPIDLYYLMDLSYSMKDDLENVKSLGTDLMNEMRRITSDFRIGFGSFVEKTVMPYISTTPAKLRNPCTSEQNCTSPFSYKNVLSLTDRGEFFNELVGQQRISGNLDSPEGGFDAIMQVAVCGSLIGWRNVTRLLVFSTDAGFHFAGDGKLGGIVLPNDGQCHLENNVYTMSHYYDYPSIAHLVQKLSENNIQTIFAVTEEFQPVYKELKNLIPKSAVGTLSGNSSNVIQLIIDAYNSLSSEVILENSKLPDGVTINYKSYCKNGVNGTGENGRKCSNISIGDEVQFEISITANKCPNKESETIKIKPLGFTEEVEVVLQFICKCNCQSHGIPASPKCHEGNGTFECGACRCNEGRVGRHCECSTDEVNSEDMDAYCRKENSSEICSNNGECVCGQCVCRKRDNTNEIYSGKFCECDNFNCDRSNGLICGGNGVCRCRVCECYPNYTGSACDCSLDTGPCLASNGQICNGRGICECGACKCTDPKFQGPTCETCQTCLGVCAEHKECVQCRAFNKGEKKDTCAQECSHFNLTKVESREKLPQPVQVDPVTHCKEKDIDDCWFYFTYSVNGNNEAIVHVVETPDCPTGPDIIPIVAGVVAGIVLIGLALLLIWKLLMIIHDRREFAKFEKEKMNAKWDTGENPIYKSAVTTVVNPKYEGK

Row | Compound | receptor concentration (Bmax) (integrin α4β1 (VLA-4)) | tissue uptake at 2 h ([1]; bone) | tissue uptake at 2 h ([1]; kidney) | tissue uptake at 2 h ([1]; liver) | tissue uptake at 2 h ([1]; marrow) | tissue uptake at 2 h ([1]; spleen) | tissue to tissue ratio at 2 h ([1]; tumor / blood) | tissue to tissue ratio at 2 h ([1]; tumor / muscle) | tissue uptake at 2 h ([1]; tumor) | Radiotracer uptake in tumor, spleen and bone in the presence of blocking agent [2] | Fold higher tumor to background ratio than ^64Cu-CB-TE2A-LLP2A [3] | Tumor to blood ratio [4] | Tumor to muscle ratio [4]
1 | Cc1ccccc1NC(=O)Nc1ccc(CC(=O)N[C@@H](CCCCNC(=O)/C=C/c2cccnc2)C(=O)N[C@@H](CCCC(=O)O)C(=O)NC2(C(=O)NCCOCCOCCNC(=O)CCC(=O)NCCOCCOCCNC(=O)CCC(=O)N[C@@H](CCCCNC(=O)CN3CCCN4CCN(CCCN(CP(=O)(O)O)CC4)CC3)C(N)=O)CCCCC2)cc1 [^64Cu-CB-TE1A1P-LLP2A, metal not drawn] | 471 fmol/mg and 471 ± 14 fmol/mg | 6.2 ± 1.7 %ID/g | 3.2 ± 0.4 %ID/g | 2.3 ± 0.3 %ID/g | 32.6 ± 19 %ID/g | 17.9 ± 2.3 %ID/g | 19.5 ± 3 | 13 ± 1.4 | 11.4 ± 2.3 %ID/g | significantly reduced | more than 2 fold | – | –
2 | Cc1ccccc1NC(=O)Nc1ccc(CC(=O)N[C@@H](CCCCNC(=O)/C=C/c2cccnc2)C(=O)N[C@@H](CCCC(=O)O)C(=O)NC2(C(=O)NCCOCCOCCNC(=O)CCC(=O)NCCOCCOCCNC(=O)CCC(=O)N[C@@H](CCCCNC(=O)CN3CCCN4CCN(CCCN(CC(=O)O)CC4)CC3)C(N)=O)CCCCC2)cc1 [^64Cu-CB-TE2A-LLP2A, metal not drawn, reference compound] | 304 fmol/mg and 304 ± 18 fmol/mg | – | – | – | – | – | – | – | – | – | – | 4.2 ± 1.4 | 5.5 ± 0.9
